From ChEMBL document CHEMBL2146385, “Synthesis and antiviral evaluation of bis(POM) prodrugs of (E)-[4'-phosphono-but-2'-en-1'-yl]purine nucleosides” (Eur J Med Chem, 2012)
Calls of active or inactive are those of the source. No cut-off for these calls is given here.

Key:
Human alphaherpesvirus 3 [1] = assay: Antiviral activity against VZV OKA expressing thymidine kinase infected in HEL cells assessed as inhibition of virus-induced cytopathogenicity after 3 days; assay type: functional, cell-based; conditions: Human alphaherpesvirus 3, strain Oka vaccine, 72 h
[2] = test system: Vesicular stomatitis virus; assay: Antiviral activity against Vesicular stomatitis virus infected in MDCK assessed as inhibition of virus-induced cytopathicity after 3 days; assay type: functional, organism-based
[3] = test system: Vesicular stomatitis virus; assay: Antiviral activity against Vesicular stomatitis virus infected in human HeLa assessed as inhibition of virus-induced cytopathicity after 3 days; assay type: functional, organism-based
Influenza B virus = assay: Antiviral activity against Influenza B virus infected in MDCK assessed as inhibition of virus-induced cytopathicity after 3 days; assay type: functional, organism-based
Punta Toro virus = assay: Antiviral activity against Punta Toro virus infected in african green monkey Vero assessed as inhibition of virus-induced cytopathicity after 3 days; assay type: functional, organism-based
How it was run: (§1)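 Confluent cell monolayers infected with 100 CCID50 of virus in the presence of test compound at 100, 20,... μM. Cytopathicity was scored once it was complete in untreated infected controls.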

[4] = test system: Mammalian orthoreovirus 1; assay: Antiviral activity against Reovirus-1 infected in african green monkey Vero assessed as inhibition of virus-induced cytopathicity after 3 days; assay type: functional, organism-based; how it was run: as §1
[5] = Cytotoxicity against HEL after 3 days; assay type: cell-based; conditions: human, HEL cells
How it was run: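 HEL cells were seeded at 5×10^3 cells/well and allowed to grow for 24 h, then given medium with varying compound concentrations. After 3 days at 37 °C, cells were counted with a Coulter counter.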

Coxsackievirus B4 = assay: Antiviral activity against Coxsackievirus B4 infected in human HeLa assessed as inhibition of virus-induced cytopathicity after 3 days; assay type: functional, organism-based; how it was run: as §1
Human alphaherpesvirus 1 [6] = assay: Antiviral activity against acyclovir-resistant thymidine kinase deficient HSV1 KOS infected in HEL assessed as inhibition of virus-induced cytopathicity after 3 days; assay type: functional, organism-based; conditions: Human alphaherpesvirus 1, KOS, 72 h
Influenza A virus [7] = assay: Antiviral activity against Influenza A virus H1N1 infected in MDCK assessed as inhibition of virus-induced cytopathicity after 3 days; assay type: functional, organism-based
Human respirovirus 3 = assay: Antiviral activity against Parainfluenza-3 virus infected in african green monkey Vero assessed as inhibition of virus-induced cytopathicity after 3 days; assay type: functional, organism-based; how it was run: as §1
Influenza A virus [8] = assay: Antiviral activity against Influenza A virus H3N2 infected in MDCK assessed as inhibition of virus-induced cytopathicity after 3 days; assay type: functional, organism-based
Sindbis virus = assay: Antiviral activity against Sindbis virus infected in african green monkey Vero assessed as inhibition of virus-induced cytopathicity after 3 days; assay type: functional, organism-based; how it was run: as §1
Human alphaherpesvirus 2 = assay: Antiviral activity against HSV2 G infected in HEL assessed as inhibition of virus-induced cytopathicity after 3 days; assay type: functional, organism-based; conditions: Human alphaherpesvirus 2, strain G, 72 h; how it was run: as §1
Human alphaherpesvirus 3 [9] = assay: Antiviral activity against thymidine kinase-deficient VZV 07/1 infected in human HEL cells assessed as reduction of virus-induced cytopathogenicity after 3 days; assay type: functional, organism-based; conditions: Human alphaherpesvirus 3, 07/1, HEL, 72 h
[10] = Cytotoxicity against HEL assessed as minimum compound concentration causes microscopically detectable alteration of cell morphology after 3 days; assay type: cell-based; conditions: human, HEL cells
[11] = test system: Respiratory syncytial virus; assay: Antiviral activity against Respiratory syncytial virus infected in human HeLa assessed as inhibition of virus-induced cytopathicity after 3 days; assay type: functional, organism-based; how it was run: as §1
Human alphaherpesvirus 1 [12] = assay: Antiviral activity against HSV1 KOS infected in HEL assessed as inhibition of virus-induced cytopathicity after 3 days; assay type: functional, organism-based; conditions: Human alphaherpesvirus 1, KOS, 72 h
Vaccinia virus = assay: Antiviral activity against Vaccinia virus infected in HEL assessed as inhibition of virus-induced cytopathicity after 3 days; assay type: functional, organism-based; conditions: Orthopoxvirus vaccinia, 72 h

## C=CCNc1ncnc2c1ncn2C/C=C/CP(=O)(OCOC(=O)C(C)(C)C)OCOC(=O)C(C)(C)C
Human alphaherpesvirus 3 [1]
  EC50: > 100 µM
[2]
  Activity: inactive
[3]
  Activity: inactive
Influenza B virus
  Activity: inactive
Punta Toro virus
  Activity: inactive
[4]
  Activity: inactive
[5]
  CC50 at 72 h: > 100 µM
Coxsackievirus B4
  Activity: inactive
Human alphaherpesvirus 1 [6]
  EC50: > 100 µM
Influenza A virus [7]
  Activity: inactive
Human respirovirus 3
  Activity: inactive
Influenza A virus [8]
  Activity: inactive
Sindbis virus
  Activity: inactive
Human alphaherpesvirus 2
  EC50: > 100 µM
Human alphaherpesvirus 3 [9]
  EC50: > 100 µM
[10]
  MCC at 72 h: > 100 µM
[11]
  Activity: inactive
Human alphaherpesvirus 1 [12]
  EC50: > 100 µM
Vaccinia virus
  EC50: > 100 µM

## CCCCNc1ncnc2c1ncn2C/C=C/CP(=O)(OCOC(=O)C(C)(C)C)OCOC(=O)C(C)(C)C
Human alphaherpesvirus 3 [1]
  EC50: 100 µM
[2]
  Activity: inactive
[3]
  Activity: inactive
Influenza B virus
  Activity: inactive
Punta Toro virus
  Activity: inactive
[4]
  Activity: inactive
[5]
  CC50 at 72 h: 37.2 µM
Coxsackievirus B4
  Activity: inactive
Human alphaherpesvirus 1 [6]
  EC50: > 100 µM
Influenza A virus [7]
  Activity: inactive
Human respirovirus 3
  Activity: inactive
Influenza A virus [8]
  Activity: inactive
Sindbis virus
  Activity: inactive
Human alphaherpesvirus 2
  EC50: > 100 µM
Human alphaherpesvirus 3 [9]
  EC50: > 100 µM
[10]
  MCC at 72 h: > 100 µM
[11]
  Activity: inactive
Human alphaherpesvirus 1 [12]
  EC50: > 100 µM
Vaccinia virus
  EC50: > 100 µM

## CC(C)(C)C(=O)OCOP(=O)(C/C=C/Cn1cnc2c(Cl)nc(N)nc21)OCOC(=O)C(C)(C)C
Human alphaherpesvirus 3 [1]
  EC50: 4.4 µM
[2]
  Activity: inactive
[3]
  Activity: inactive
Influenza B virus
  Activity: inactive
Punta Toro virus
  Activity: inactive
[4]
  Activity: inactive
[5]
  CC50 at 72 h: 5.4 µM
Coxsackievirus B4
  Activity: inactive
Human alphaherpesvirus 1 [6]
  EC50: > 20 µM
Influenza A virus [7]
  Activity: inactive
Human respirovirus 3
  Activity: inactive
Influenza A virus [8]
  Activity: inactive
Sindbis virus
  Activity: inactive
Human alphaherpesvirus 2
  EC50: > 20 µM
Human alphaherpesvirus 3 [9]
  EC50: 2.2 µM
[10]
  MCC at 72 h: > 100 µM
[11]
  Activity: inactive
Human alphaherpesvirus 1 [12]
  EC50: > 20 µM
Vaccinia virus
  EC50: > 20 µM

## CC(C)(C)C(=O)OCOP(=O)(C/C=C/Cn1cnc2c(NC3CCCCC3)nc(N)nc21)OCOC(=O)C(C)(C)C
Human alphaherpesvirus 3 [1]
  EC50: 6.34 µM
[2]
  Activity: inactive
[3]
  Activity: inactive
Influenza B virus
  Activity: inactive
Punta Toro virus
  Activity: inactive
[4]
  Activity: inactive
[5]
  CC50 at 72 h: 9 µM
Coxsackievirus B4
  Activity: inactive
Human alphaherpesvirus 1 [6]
  EC50: > 100 µM
Influenza A virus [7]
  Activity: inactive
Human respirovirus 3
  Activity: inactive
Influenza A virus [8]
  Activity: inactive
Sindbis virus
  Activity: inactive
Human alphaherpesvirus 2
  EC50: > 100 µM
Human alphaherpesvirus 3 [9]
  EC50: 20 µM
[10]
  MCC at 72 h: 100 µM
[11]
  Activity: inactive
Human alphaherpesvirus 1 [12]
  EC50: > 100 µM
Vaccinia virus
  EC50: > 100 µM

## CC(C)(C)C(=O)OCOP(=O)(C/C=C/Cn1cnc2c(N)ncnc21)OCOC(=O)C(C)(C)C
Human alphaherpesvirus 3 [1]
  EC50: 12.6 µM
[2]
  Activity: inactive
[3]
  Activity: inactive
Influenza B virus
  Activity: inactive
Punta Toro virus
  Activity: inactive
[4]
  Activity: inactive
[5]
  CC50 at 72 h: 11.6 µM
Coxsackievirus B4
  Activity: inactive
Human alphaherpesvirus 1 [6]
  EC50: 20 µM
Influenza A virus [7]
  Activity: inactive
Human respirovirus 3
  Activity: inactive
Influenza A virus [8]
  Activity: inactive
Sindbis virus
  Activity: inactive
Human alphaherpesvirus 2
  EC50: 45 µM
Human alphaherpesvirus 3 [9]
  EC50: 13.5 µM
[10]
  MCC at 72 h: > 100 µM
[11]
  Activity: inactive
Human alphaherpesvirus 1 [12]
  EC50: > 100 µM
Vaccinia virus
  EC50: > 100 µM

## CC(C)c1ccc(Nc2nc(N)nc3c2ncn3C/C=C/CP(=O)(OCOC(=O)C(C)(C)C)OCOC(=O)C(C)(C)C)cc1
Human alphaherpesvirus 3 [1]
  EC50: > 20 µM
[2]
  Activity: inactive
[3]
  Activity: inactive
Influenza B virus
  Activity: inactive
Punta Toro virus
  Activity: inactive
[4]
  Activity: inactive
[5]
  CC50 at 72 h: 46 µM
Coxsackievirus B4
  Activity: inactive
Human alphaherpesvirus 1 [6]
  EC50: > 100 µM
Influenza A virus [7]
  Activity: inactive
Human respirovirus 3
  Activity: inactive
Influenza A virus [8]
  Activity: inactive
Sindbis virus
  Activity: inactive
Human alphaherpesvirus 2
  EC50: > 100 µM
Human alphaherpesvirus 3 [9]
  EC50: > 100 µM
[10]
  MCC at 72 h: > 100 µM
[11]
  Activity: inactive
Human alphaherpesvirus 1 [12]
  EC50: > 100 µM
Vaccinia virus
  EC50: > 100 µM
